BCLXL inh: Bcl-xL (human) inhibition. GST-Bcl-xL / FITC-Bim BH3 peptide fluorescence polarization. 320,000 compounds, 0.7% hits. inhibition, % at 10.9 µM;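 active = inhibition above the mean of all tested compounds plus 3 SD, cutoff set per campaign, cut at about 30% in these data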;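 note: 0% = DMSO wells and 100% = unlabeled Bim-BH3 peptide competitor; inhibitors lower millipolarization by displacing the labeled peptide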
IMP-1 inhibitor: inhibitors of Pseudomonas aeruginosa IMP-1 metallo-beta-lactamase | purified IMP-1, nitrocefin hydrolysis, epi-absorbance fluorescence | inhibition, % at 5.6 µM | 290,000 compounds, 0.45% hits | AID 1556;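 active = inhibition above the mean plus 3 SD of all compounds in the same screening run, cut at about 4.5% in these data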;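 note: 0% = IMP-1 with DMSO and 100% = DMSO wells lacking enzyme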
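System: Purified recombinant IMP-1 metallo-beta-lactamase enzyme | Measured by: Fluorescence quenching readout, ex 480/em 530 nm | Replication: Singlicate | Incubation: 15 min preincubation plus 25 min reaction at 25 °C | Evaluation: Percent inhibition from optical density relative to buffer-blank wells | Benchmarks: DMSO with and without IMP-1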
GLD-1 RNA inh: GLD-1-TGE RNA interaction inhibition (C. elegans); Q17339; purified GLD-1 + fluorescein TGE RNA, fluorescence polarization; inhibition, % at 5.96 µM; 320,000 compounds, 0.44% hits; AID 2280;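 active = percent inhibition above a per-plate cutoff, the plate mean of test compounds plus 3 SD, cut at about 30% in these data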;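 note: 0% = DMSO wells with GLD-1 and probe and 100% = wells lacking GLD-1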
Target sequence (Q17339 whole entry, looked up): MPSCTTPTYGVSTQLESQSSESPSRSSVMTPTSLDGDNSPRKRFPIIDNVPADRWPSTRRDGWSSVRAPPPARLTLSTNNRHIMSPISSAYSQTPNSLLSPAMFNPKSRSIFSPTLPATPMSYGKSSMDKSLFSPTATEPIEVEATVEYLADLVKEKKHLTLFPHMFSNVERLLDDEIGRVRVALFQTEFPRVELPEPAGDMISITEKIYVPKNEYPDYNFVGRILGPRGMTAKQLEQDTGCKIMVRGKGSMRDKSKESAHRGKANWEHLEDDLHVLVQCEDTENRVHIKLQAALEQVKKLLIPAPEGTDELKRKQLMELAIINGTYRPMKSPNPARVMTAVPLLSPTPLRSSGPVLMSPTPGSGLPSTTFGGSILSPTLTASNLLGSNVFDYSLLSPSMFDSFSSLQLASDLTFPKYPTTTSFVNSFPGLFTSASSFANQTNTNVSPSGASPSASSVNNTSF
VIM-2 inh: inhibitors of Pseudomonas aeruginosa VIM-2 metallo-beta-lactamase. 290,000 compounds, 0.89% hits. AID 1527. purified VIM-2, nitrocefin hydrolysis, epi-absorbance fluorescence. inhibition, % at 5.6 µM;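 active = inhibition above the mean of all tested compounds plus 3 SD, cutoff set per screening run, cut at about 7.5% in these data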;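 note: red hydrolysis product quenches plate fluorescence so inhibitors raise well fluorescence; 0% = enzyme with DMSO and 100% = DMSO without enzyme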
MEX-5 binding: C. elegans MEX-5 TCR-2 RNA binding activity | Q9XUB2 | MEX-5/FITC-TCR2 RNA binding, fluorescence polarization; active compounds read low | activity score (negative = inhibition of binding), % at 10 µM | 300,000 compounds, 0.38% hits | AID 1832;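 active = inhibition past about -25% in most replicates, and total fluorescence under double the plate's negative control median, limit read from the data; inconclusive = replicates evenly split on the limit, or fluorescence at least double controls; inactive = too little inhibition in most replicates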;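 note: 0% = DMSO and -100% = 5 µM competing unlabeled TCR2 RNA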
EBV gp42 inh: blocks Epstein-Barr virus glycoprotein 42 binding; Q1HVG2; inhibition, % (tested at 21.74 µM); Fluorescence polarization binding assay, mP read-out; 220,000 compounds, 0.42% hits; in the data active = inhibition above about 50%
Target sequence (Q1HVG2 whole entry, looked up): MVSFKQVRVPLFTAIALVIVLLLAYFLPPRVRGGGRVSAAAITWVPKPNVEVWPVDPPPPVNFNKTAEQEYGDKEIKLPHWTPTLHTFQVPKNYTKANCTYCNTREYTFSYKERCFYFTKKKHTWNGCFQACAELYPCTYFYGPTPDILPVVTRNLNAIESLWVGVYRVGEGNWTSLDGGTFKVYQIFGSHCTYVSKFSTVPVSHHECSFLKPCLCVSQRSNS
* marks the source's active call; other numbers are inactive results; ? = inconclusive; nt = not tested or not shown. Shown are actives, neighbours in structure and some others; about 2.2% of the full set was active somewhere.

SMILES | BCLXL inh | IMP-1 inhibitor | GLD-1 RNA inh | VIM-2 inh | MEX-5 binding | EBV gp42 inh
COc1ccc(CCNc2nc3ccccc3n3nnnc23)cc1OC | 54* | -5 | 16 | -1 | -1 | 3
Cc1n[nH]c(=S)c2nn(-c3cccc(Cl)c3)c(C)c12 | nt | 0 | nt | 3 | -32* | -21
CNC(=O)c1c(N)sc2c1CCCCC2 | 56* | -4 | 36* | -3 | -9 | 8
COc1ccccc1CNC(=O)CCC(=O)N1CC(C)Sc2ccccc21 (stereo not drawn) | -3 | -6 | 5 | -2 | -3 | nt
CCS(=O)(=O)c1nc(S(=O)(=O)c2ccc(C)cc2)c(N2CCC(C)CC2)s1 | -2 | 0 | -70 | 0 | 1 | nt
Cc1ccc(C)c(OC(=O)CN2C(=O)c3ccccc3C2=O)c1 | 0 | -2 | 0 | -2 | -3 | nt
CC(NC(=O)C12CC3CC(CC(C3)C1)C2)C(=O)N/N=C/C1=C(N2CCOCC2)C(=C\c2cccc([N+](=O)[O-])c2)/CC1 (stereo not drawn) | 0 | -2 | 3 | -2 | 3 | -19
O=C(Nc1ccc(N2CCOCC2)c(Cl)c1)c1cccnc1Cl | -2 | -4 | -7 | 0 | 2 | -22
Cc1cc(Oc2ccccc2)nc(SCC(=O)Nc2ccc(Cl)cc2Cl)n1 | 2 | 46* | 0 | -5 | 1 | 0
Cc1ccc(S(=O)(=O)c2cc3c(=O)n4ccccc4nc3n(CCCN3CCOCC3)c2=N)cc1C | 18 | -1 | 5 | 10* | -1 | nt
O=C(CN1C(=O)c2ccccc2S1(=O)=O)c1ccc(Cl)cc1Cl | -2 | 0 | 2 | 0 | 0 | nt
C=CCNC(=O)c1c(CSc2ccc(Cl)cc2)noc1C(=O)NCCC | -2 | nt | 8 | nt | 1 | nt
CCCC(=O)C1=C(O)C(C(=O)OC)C(C)(C)CC1=Nc1ccc(N)cc1 (stereo not drawn) | 4 | -3 | 3 | 0 | -2 | -4
CCCn1nc(C(=O)OCC(=O)c2c(N)n(C)c(=O)n(C)c2=O)c2ccccc2c1=O | 5 | -3 | 4 | 11* | -4 | -1
O=C(Nc1ccccc1N1CCOCC1)c1cccnc1Cl | 3 | 47* | 2 | 1 | -2 | -8
Cn1c(CCNC(=O)c2ccccc2F)nnc1SCC(=O)Nc1nncs1 | 4 | -1 | -1 | -1 | 0 | nt
COc1ccc2oc(C(=O)OCC(=O)N(CCC#N)c3ccccc3)c(C)c2c1 | -2 | -2 | -4 | -1 | 1 | nt
Cc1cccc(C)c1OCC(=O)Nc1ccc2c(c1)OCCO2 | 3 | -5 | 6 | -4 | -4 | nt
COc1ccc(-n2c(Cc3cc(=O)[nH]c(=O)[nH]3)nnc2SCC(=O)NC2CCCC2)cc1 | 8 | -3 | 17 | 0 | -2 | 6
CCn1c2ccccc2c2nnc(SCCN3CCOCC3)nc21 | 7 | 0 | -4 | 3 | 0 | nt
Cc1ccc(CNC(=O)c2ccc(-n3cccc3)cc2)cc1 | nt | -2 | nt | -2 | 0 | 51*
Nc1ccc2c(c1)C/C(=C/c1ccco1)C2=O | 60* | 0 | 25 | -1 | -45* | 98*
O=[N+]([O-])c1ccc(N2N=C(c3ccco3)CC2c2ccccc2)cc1 (stereo not drawn) | -58 | 0 | -32 | -1 | -5 | 70*
CC1CCN(C(=O)CCNS(=O)(=O)c2ccc(Cl)cc2)CC1 | 10 | -3 | -3 | -2 | 0 | nt
COc1ccc(/C=N/N=C2/CC(C)(C)Cc3n[nH]c(=O)cc32)cc1 | 138* | -2 | 120* | -3 | -81* | 70*
SMILES | BCLXL inh | IMP-1 inhibitor | GLD-1 RNA inh | VIM-2 inh | MEX-5 binding | EBV gp42 inh
CC(Sc1nc(N2CCOCC2)c2c(c1C#N)CC(C)(C)OC2)C(=O)O (stereo not drawn) | 31* | -3 | -10 | -1 | 0 | nt
O=C(O)CCn1c(-c2ccccc2)cc2ccccc21 | 11 | -3 | 4 | -3 | -3 | -18
COc1ccc2nc3ccccc3nc2c1 | 35* | 0 | 27 | 2 | -3 | 32
O=C(CN1C(=O)/C(=C/c2ccccc2F)SC1=S)NC1C=CS(=O)(=O)C1 (stereo not drawn) | 1 | 7.0* | -4 | 0 | 3 | nt
O=C(O)c1ccc2nc(-c3ccco3)c(-c3ccco3)nc2c1 | nt | 1 | nt | 1 | -29* | -13
Cc1ccc(S(=O)(=O)c2c(N)n(Cc3ccco3)c3nc4ccccc4nc23)cc1C | 32* | -1 | 20 | -2 | 2 | 4
Cc1cc(/C=C(\C#N)c2nc3ccccc3[nH]2)c(C)n1C | 110* | -2 | 133* | -1 | -28* | 105*
C=Cn1cc[n+](CC(=O)c2ccc(OC)cc2)c1 | 4 | -4 | -2 | -1 | -3 | nt
CCC(c1nnc(SCC(=O)Nc2cc(Cl)ccc2C#N)n1C1CCCCC1)N(C)C (stereo not drawn) | 5 | -2 | -8 | 5 | 3 | -20
Cc1ccc(C2=N/C(=C\c3ccc(F)cc3)C(=O)N2)cc1 | -2 | nt | 5 | nt | nt | nt
COc1ccc2c(c1)c1nc3ccccc3nc1n2CCn1c(=O)oc2ccccc21 | 4 | -3 | 3 | 0 | ? | -1
Cc1ccc(CNc2ccc3c(c2)OCO3)cc1 | 139* | -3 | -7 | -3 | -1 | 31
CC1(C)Cc2c(sc3nc(NCCN4CCOCC4)n4ncnc4c23)CO1 | 2 | 16* | 7 | 7 | 0 | 2
CC12CN(C(=O)c3cccc([N+](=O)[O-])c3)C3(C#N)CC1CCC23C (stereo not drawn) | nt | -1 | nt | -1 | -1 | nt
O=C(N/C(=C\c1ccco1)C(=O)N1CCOCC1)c1ccco1 | 33* | -1 | 18 | -4 | -2 | -11
CN(C)/C=N/C1=C(C#N)C(c2ccc(Br)cc2)c2ccc3ccccc3c2O1 (stereo not drawn) | 7 | 6.1* | 2 | -2 | 1 | nt
CN(C)c1ccc(-c2nnc(-c3ccccc3F)o2)cc1 | 6 | -2 | 8 | 2 | -3 | nt
Cc1cc(/C=C2\SC(=S)NC2=O)c(C)n1-c1ccccc1 | -23 | -3 | -50 | 2 | -3 | 41
CC1CCc2cccc3c2N1c1cc(C#N)c(C#N)cc1O3 (stereo not drawn) | 29 | -4 | 27 | -5 | -1 | 116*
O=C(O)CC1(CC(=O)NCc2ccc(Cl)cc2)CCCCC1 | 0 | -2 | -2 | -3 | 2 | nt
N#Cc1cc2c(=O)n3ccccc3nc2n(Cc2ccco2)c1=NC(=O)c1ccco1 | 54* | -2 | 23 | -1 | -17 | -19
O=C(COC(=O)c1cccc(O)c1)Nc1ccc(S(=O)(=O)N2CCOCC2)cc1 | 8 | nt | 1 | nt | nt | nt
O=C(NN1C(=O)c2ccccc2NC1c1ccccn1)c1ccc([N+](=O)[O-])cc1 (stereo not drawn) | -3 | -6 | -2 | -5 | -44* | -5

Screening data deposited in PubChem by several laboratories.
